Source: the EternaBench riboswitch data

System: MS2 coat protein
Test: apparent Kd, MS2 coat protein; higher = weaker binding; RNA-MaP array; FMN 200 µM where present
Procedure, shortened: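 On Illumina sequencing-chip clusters, designs were transcribed by stalled E. coli RNA polymerase and titrated with SNAP-549-labelled MS2 coat protein (0.7 or 1.5 nM, doubling to 3 µM), without and then with constant ligand, in 100 mM Tris-HCl pH 7.5, 80 mM KCl, 4 mM MgCl2, BSA, DTT, yeast tRNA and Tween-20. Apparent Kd is the median of filtered per-cluster curve fits to green signal normalised to red-channel RNA signal and control-cluster median Fmax.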

[1] = designed as: OFF switch for flavin mononucleotide, no ligand
[2] = ligand present: flavin mononucleotide, designed as: OFF switch for flavin mononucleotide
[3] = designed as: ON switch for flavin mononucleotide, no ligand
[4] = ligand present: flavin mononucleotide, designed as: ON switch for flavin mononucleotide

| Sequence | apparent Kd [1] [nM] | apparent Kd [2] [nM] | apparent Kd [3] [nM] | apparent Kd [4] [nM] |
| --- | --- | --- | --- | --- |
| CUCCUACAUGAGGAUCACCCAUGUCAGGAUAUCUCAGUAGCACCUAAAGGUGCUACCCAGAGAAGGGACGUGCA | 11.6 | 15.5 |  |  |
| CUCCUGCAAGGAUAUACAUAGUGACGUCUGUUUAAUCUUAAACAUGAGGAUCACCCAUGUAGAAGGUGCGUCAC | 16.7 | 18.1 |  |  |
| CUCGAGCCAAGGCUCGCGAGUACACAGGAUAUGGAAAGUCACAUGAGGAUCACCCAUGUCCAAAACCAGAAGGGUGAGACUAAG |  |  | 425 | 85.7 |
| CUCUAUCAUGUAGGAUAUGCGUGGCGAAGCUAUGCAGAAGGACAUGAGGAUCACCCAUGUCUUUCUGUCUGCGGACGGACAGGG | 33.1 | 69.2 |  |  |
| CUCUUGUGAGGAUAUCAGGUGUGCUAGCGUACUGGUACAUCUGAGAAGGCACAUGAGGAUCACCCAUGUUUCAA | 118 | 21.9 |  |  |
| CUCUUGUGAGGAUAUCAGGUGUGCUAGCGUACUGGUACAUCUGAGAAGGCACAUGAGGAUCACCCAUGUUUCUA | 148 | 23.2 |  |  |
| CUCUUGUGAGGAUAUCAGGUGUGCUAGCGUACUGGUACAUCUGAGAAGGCACAUGAGGAUCACCCAUGUUUCUU | 97.7 | 72.3 |  |  |
| CUCUUGUGAGGAUAUGUAGGUUACGAGAGCAAAACGAACGGACAGAAGGUACAUGAGGAUCACCCAUGUGGGAU | 109 | 95.4 |  |  |
| CUGAGGUCAGGAUAUGCAUGGCGGGACUUGCGUCGUGGCGUGCAGAAGGGACAUGAGGAUCACCCAUGUGGAGG | 147 | 206 |  |  |
| CUGAGUAGUCAGGAUAUGCUGUACAAAAGUACAGCAGAAGGGAUUACAUGAGGAUCACCCAUGUUUUCUUCAUG | 56.1 | 137 |  |  |
| CUGAUGUGAGGAUAUCGGGCUACAGGCCUGCUGCUAGCAAACGAGAAGGCACAUGAGGAUCACCCAUGUGAUAG | 15.9 | 35.1 |  |  |
| CUGAUGUGAGGAUAUCUAAAAGAAACUGGGCAAAUACCCAGAGAGAAGGCACAUGAGGAUCACCCAUGUAACGA | 21.3 | 86.8 |  |  |
| CUGCCGUAGGAGAAGGACGGCGGGUUAUUUUUGUACAUGAGGAUCACCCAUGUAGGAUAUCCUACGUCAGGCGGCCUACUACAG | 13.7 | 19.8 |  |  |
| CUGCCUUAUGUAGGAUAUGCAUAGCAUUGCUAUGCAGAAGGACAUGAGGAUCACCCAUGUAUGUUAUCAAUACAUAUCUGGCAG | 17.5 | 54.5 |  |  |
| CUGCGGUCAGGAUAUGCAUGGCGGGACUUGCGUCGUGGCGUGGAGAAGGGACAUGAGGAUCACCCAUGUGGAGA | 67.9 | 42.3 |  |  |
| CUGCUCCGUGUAGGAUAUGCAUACUCCCAUUAUGCAGAAGGACAUGAGGAUCACCCAUGUAUGUUAUUAUCAUGUGUUGCGUGC | 42.5 | 185 |  |  |
| CUGGAAGUCGUAGGAUAUGGUGAUGUACAUGAGGAUCACCCAUGUCCGUCUUCUCUCACAAGAUGCCAGAAGGACGACUUCCGG |  |  | 625 | 101 |
| CUGGAUCACGCAGGAUAUUACAUGAGGAUCACCCAUGUCAGAACUGCAAUAUCGUCUCCUCGUUGUGAGAAGGGCGGAAUCAUA | 13.8 | 19.9 |  |  |
| CUGGAUGUCGAGGAUAUGCACCGGCUCGCUGACGCAGAAGGCGACACAUGAGGAUCACCCAUGUCGGUUCGCGA | 18.6 | 42 |  |  |

| Sequence | apparent Kd [1] [nM] | apparent Kd [2] [nM] | apparent Kd [3] [nM] | apparent Kd [4] [nM] |
| --- | --- | --- | --- | --- |
| CUGUACUGAGGAUAUACAUGAGGAUCACCCAUGUGUUCGAUACUAGUGAGGUCGAUUAGUAGAAGGCAGUACAG | 23 | 242 |  |  |
| CUGUAGAUAUCAGGAUAUCUAUUUCCUACAUGAGGAUCACCCAUGUAGGUGAUCACCCAAGUAAAGGAGAAGGGAUAUCUAUAG |  |  | 65 | 23.2 |
| CUGUUAUAGAUCCAUUUUUUCAACAUGAGGAUCACCCAUGUGCAGGAUAUCGUGAUUAUUUUCAUCGAGAAGGGCAUAAUCACG | 46.6 | 51 |  |  |
| CUGUUAUAGGUCCAGAAUUACAACAUGAGGAUCACCCAUGUGCAGGAUAUCGAGUUAAUUUUCAACGAGAAGGGCAUAGUCACG | 35.9 | 67.6 |  |  |
| CUGUUAUUGAUCCAUUUUUUCAACAUGAGGAUCACCCAUGUGCAGGAUAUCUUGUUUAUUUUCAUCGAGAAGGGCAUAUUCACG | 159 | 196 |  |  |
| CUGUUCCGUGUAGGAUAUGCAUAUUCUCAUUAUGCAGAAGGACAUGAGGAUCACCCAUGUAUGUUAUUAUCAUAUGUUACAUGU | 37.5 | 321 |  |  |
| CUGUUCUGUGUAGGAUAUGCAUAUUCCCAUUAUGCAGAAGGACAUGAGGAUCACCCAUGUAUGUUAUUAUCAUGUGUUACAUGC | 37.6 | 146 |  |  |
| CUGUUUCGUGUAGGAUAUGCAUAUUCCCAUUAUGCAGAAGGACAUGAGGAUCACCCAUGUAUGUUAUUAUCAUGUGUUACAUGC | 51 | 432 |  |  |
| CUUAAAGACGAGAAGGCUGAUUUGACAUGAGCGUCAGCCGUGUAACAUGAGGAUCACCCAUGUGCGGAGGAUAUUGAUCUUGAG |  |  | 12.3 | 13.9 |
| CUUAGGUGUACAUGAGGAUCACCCAUGUCCCUGGUCAUUAGACAGGAUAUAUGGGCGGUCGCUUCAUAGAAGGGUUAAAUGGGU |  |  | 837 | 780 |
| CUUAUACAUGAGGAUCACCCAUGUUAGGAUAUUCGCCCGCAUUGGAAGUCCGGUCUUGGAAGAAGGAACGUGGG | 36.8 | 59.1 |  |  |
| CUUAUGUAAGGAUAUCAGUAGUAAAAAAAUAAAAUUACUACUGAGAAGGUACAUGAGGAUCACCCAUGUAUCAA | 27.6 | 30.4 |  |  |
| CUUAUGUGAGGAUAUCAGUAGUAAAAAAAUAAAAUUACUACUGAGAAGGCACAUGAGGAUCACCCAUGUCUUUC | 33 | 37.8 |  |  |
| CUUGGGUGGCUGGAGGAUAUUCGAGUGGUAACAUGAGGAUCACCCAUGUGUCGCGCGGUACACGAGGAGAAGGCUGGCGGCCGGC |  |  | 146 | 54.6 |
| CUUUAGCUAGGAUAUACAUGAGGAUCACCCAUGUUAGCGGUCAAUUGGGCCGCGGGUUGUAGAAGGAGCAUUAA | 32.5 | 53.4 |  |  |
| CUUUAUCACUAUACAUGAGGAUCACCCAUGUUAUCAUCAUGAGAGGAUAUCGUAUUUGGAUUUUUCGAGAAGGCUCUUUUGUAU |  |  | 108 | 77.1 |
| CUUUCGUGAGGAUAUGUGGCUUAAAUCGUGAGAUCGAGGCUACAGAAGGCACAUGAGGAUCACCCAUGUUCCUC | 36 | 569 |  |  |
| CUUUUGUGAGGAUAUCAGUAGUAAAAUAAUAAUAUUACUACUGAGAAGGCACAUGAGGAUCACCCAUGUUCCUC | 40.5 | 267 |  |  |
| CUUUUGUGAGGAUAUCAGUAGUAAAUAAAUAAAAUUACUACUGAGAAGGCACAUGAGGAUCACCCAUGUUCCUU | 14.7 | 28.4 |  |  |

| Sequence | apparent Kd [1] [nM] | apparent Kd [2] [nM] | apparent Kd [3] [nM] | apparent Kd [4] [nM] |
| --- | --- | --- | --- | --- |
| CUUUUGUGAGGAUAUCAGUAGUAAAUAAAUAAAUUAACUACUGAGAAGGCACAUGAGGAUCACCCAUGUUCCUU | 13 | 29.4 |  |  |
| CUUUUGUGAGGAUAUCAGUAGUAAUACAAUAGUAUUACUACUGAGAAGGCACAUGAGGAUCACCCAUGUUCCUC | 45 | 162 |  |  |
| CUUUUGUGAGGAUAUCUGUAGUAAAAAAAUAAAAUUACUACUGAGAAGGCACAUGAGGAUCACCCAUGUUCCUC | 39.6 | 181 |  |  |
| CUUUUGUGAGGAUAUUAGUAGUAAAUGAAUAAAAUUAUUACUGAGAAGGUACAUGAGGAUCACCCAUGUUCCUC | 16.8 | 24.6 |  |  |
| CUUUUGUUAGGAUAUUAGUAGUAAAUAAAUAAAAUUACUACUGAGAAGGCACAUGAGGAUCACCCAUGUUCCUC | 26 | 31.4 |  |  |
| GAAAAACAUGAGGAUCACCCAUGUGAGAAUAUGGGAGGAUAUACGAGGACGAGAGUCAAGGUAGAAGGCCUAAAAG |  |  | 96.3 | 15.2 |
| GAAAAACAUGAGGAUCACCCAUGUGUAAACAAGGGAGGAUAUACAAAGACGUAAGUCAAAGUAGAAGGCCUAAAAG |  |  | 25 | 9.6 |
| GAAAACGCAGAGGAUAUUCCAGAUCUAAGCUGCGAAGAAGGCUGCACAUGAGGAUCACCCAUGUGGUCUUUAAA | 18.8 | 116 |  |  |
| GAAAACUGAGGAUAUACAUGAGGAUCACCCAUGUAGGUACGGCUUCUACAUUCGUCAUGUAGAAGGCAGUAUAA | 18.1 | 15.7 |  |  |
| GAAAGAAAUCCAACAUGAGGAUCACCCAUGUUAGGCCAGUGGCAGGAUAUGGUGGGACUGAUGCACCAGAAGGGUCAGGUGGGC |  |  | 17.9 | 10 |
| GAAAUUCGGGCAGGAUAUGGGUGCCGUCAAGACAUGAGGAUCACCCAUGUCCCAUGCACGAGCGCUCAGAAGGGCUCAUUGCAG |  |  | 20.8 | 22 |
| GAACGGUGAGCAGGAUAUCCACAUUGUCUCCUACAUGAGGAUCACCCAUGUGGAGAAGGGUUUAUAAGUUCGUGUAUACUCAAC | 6.35 | 6.9 |  |  |
| GAACUGAAGCUUAGCUUUAGUCGUACAUGAGGAUCACCCAUGUAGGAUAUGGUAGGCAUAGCUUACUAGAAGGAUAGAGUGAUC | 198 | 69.6 |  |  |
| GAACUGAGGCAAAGCUUUAGUCGUACAUGAGGAUCACCCAUGUAGGAUAUGGUAGGCUUUGCUUACCAGAAGGACAGAGUGAUC | 102 | 139 |  |  |
| GAAGCAUCCAAUAACAUGAGGAUCACCCAUGUCAAAAGACGGGAGGAUAUUGAUCUGAAGAAGAUCAAGAAGGCCUGGUGCUAA |  |  | 10.1 | 7.35 |
| GAAUAACAUGAGGAUCACCCAUGUGAUUCGCAUGUAGGAUAUGGGCACGCGCCCGCGUGUCCAGAAGGACAGGCUA |  |  | 154 | 130 |
| GAAUAAUUGAUCCAAUUUAACUACAUGAGGAUCACCCAUGUGCAGGAUAUCGUAAUAUUUAUUUUCGAGAAGGGCAAGAACGGU | 162 | 320 |  |  |
| GAAUGAGAGCAGGAUAUCUUAUAAUUGUAUGAAAGAGAAGGGCUCACAUGAGGAUCACCCAUGUGGUCCUAGAU | 42 | 299 |  |  |
